Only some compounds are listed: those with a hit (about 2.9% of all), similar ones and a draw of the others.
SENP6 block: SENP6 protease inhibitors, primary screen, biochemical, luminescence, uHTS. Sentrin-specific protease 6 (Homo sapiens), Q9GZR1. Recombinant SENP6 catalytic domain, aminoluciferin luminescence. inhibition, % at 10 µM. 330,000 compounds, 1.8% hits. AID 2599, 2010;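 active = inhibition above about 50% at the single tested dose, limit read from the data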;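 note: plate controls were DMSO wells with enzyme for no effect and DMSO wells lacking enzyme for full effect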
Target sequence (Q9GZR1 628-1112 limits assumed): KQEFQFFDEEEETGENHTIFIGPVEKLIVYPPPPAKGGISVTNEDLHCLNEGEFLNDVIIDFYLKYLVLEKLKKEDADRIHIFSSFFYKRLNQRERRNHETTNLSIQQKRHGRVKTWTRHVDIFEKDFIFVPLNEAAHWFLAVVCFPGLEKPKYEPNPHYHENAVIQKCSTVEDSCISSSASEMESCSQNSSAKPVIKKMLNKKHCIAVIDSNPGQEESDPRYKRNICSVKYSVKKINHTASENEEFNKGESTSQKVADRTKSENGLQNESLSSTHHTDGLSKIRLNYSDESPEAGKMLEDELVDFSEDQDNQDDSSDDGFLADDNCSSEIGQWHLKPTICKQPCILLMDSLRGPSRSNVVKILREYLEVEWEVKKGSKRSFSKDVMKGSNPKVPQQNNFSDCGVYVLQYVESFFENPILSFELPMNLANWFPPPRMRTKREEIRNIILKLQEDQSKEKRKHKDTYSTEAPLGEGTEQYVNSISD
SENP7 inh: SENP7 protease inhibitors, primary screen, biochemical, luminescence, uHTS. inhibition, % at 5 µM. recombinant SENP7, Z-RLRGG-aminoluciferin luminescence, 40 min. 330,000 compounds, 1.5% hits;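 active = inhibition above about 50% at the single test dose, limit read from the data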;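 note: plate controls were DMSO with enzyme for no effect and no enzyme buffer wells for full effect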
SENP1 inh: human SENP1 catalytic domain inhibitors, primary screen, biochemical, FRET, uHTS; Sentrin-specific protease 1 (Homo sapiens), Q9P0U3; recombinant SENP1 catalytic domain, CyPet-SUMO1-YPet FRET cleavage; inhibition, % at 10 µM; 360,000 compounds, 0.21% hits;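 active = inhibition at least 30% at 10 µM, raw YFP signal under a set limit, fluorescence ratio 0.5 to 1.5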;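 note: 0% = enzyme with DMSO and 100% = no enzyme wells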
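Material – human SENP1 catalytic domain · Input – SENP1 enzyme, 20 pM final · Compound dosing – single concentration of 10 µM compound, 0.5% DMSO final · Timing – enzyme reaction for 50 min at room temperature, dark · Measured by – FRET fluorescence in CFP and YFP emission channels · Control set – no-enzyme wells low, DMSO-plus-enzyme wells high control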
HSP90 inh: HSP90 inhibitors, primary screen, cell lysate, luminescence. Heat shock protein HSP 90 (rabbit reticulocyte lysate; luciferase refolding). Rabbit reticulocyte lysate, luciferase refolding luminescence, 3 h. inhibition, % at 5.6 µM. 290,000 compounds, 0.91% hits. AID 1789, 2009;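 active = inhibition above the screen-wide mean plus 3 SD, computed separately per campaign, cut at about 16% in these data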;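 note: 0% = DMSO wells and 100% = 60 µM geldanamycin wells; inhibitors lower the luminescence because luciferase stays unfolded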
SENP8 block-1: human SENP8 protease inhibitors, primary screen, biochemical, fluorescence, Nedd8 protein substrate, uHTS; Sentrin-specific protease 8 (Homo sapiens), Q96LD8; recombinant SENP8; inhibition, % at 20 µM; 360,000 compounds, 0.64% hits; AID 602440, 2012; in the data active = inhibition mostly above about 40%, no sharp cut-off; inactive = mostly below about 27%
SENP8 block-2: SENP8 protease inhibitors, primary screen, biochemical, luminescence | Sentrin-specific protease 8 (Homo sapiens), Q96LD8 | inhibition, % at 10 µM | 330,000 compounds, 1.2% hits | purified SENP8, Z-RLRGG-aminoluciferin cleavage; in the data active = inhibition above about 50%
HSP90 inh confirm: HSP90 inhibitors, confirmation, cell lysate, luminescence; shares compounds with HSP90 inh; rabbit reticulocyte lysate, luciferase refolding luminescence, 3 h; inhibition, % at 5.9 µM; 2,300 compounds, 64% hits; AID 1846, 2009; in the data active = inhibition above about 18%;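 note: 0% = vehicle wells and 100% = reference inhibitor wells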
FLuc counter: firefly luciferase inhibitors, HSP90 counter-screen, confirmation, artefact control for HSP90 inhibitor project, biochemical, luminescence, triplicate. shares compounds with HSP90 inh. purified native firefly luciferase. inhibition, % at 5.9 µM. 2,300 compounds, 48% hits. AID 1847, 2009;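 active = inhibition above the mean inhibition of all tested sample wells plus 3 SD, cut at about 10% in these data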;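 note: 0% = DMSO with luciferase and 100% = wells lacking luciferase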
The depositor's hits bear a star; nt = no result shown.

SMILES | SENP6 block | SENP7 inh | SENP1 inh | HSP90 inh | SENP8 block-1 | SENP8 block-2 | HSP90 inh confirm | FLuc counter
OC(COc1ccc(Cl)cc1)CN1CCN(c2ccccc2)CC1 (centres undefined) | -4 | 3 | 4 | 40* | 10 | -2 | -2 | -6
c1ccc2c(c1)cnc1ccccc12 | -7 | 14 | 2 | 7 | 13 | -11 | nt | nt
CCC(=O)Nc1ccc2nc(C3CC3)n(Cc3ccc(C(C)(C)C)cc3)c(=O)c2c1 | 86* | 91* | 0 | 22* | -17 | 71* | 21* | 17*
CCOc1ccc(/C=N/NC(=O)c2ccccc2NC(=O)c2ccc(OC)cc2)cc1 | -1 | 2 | 1 | 19* | -106 | -12 | 10 | -25
Cc1ccnn1CC(=O)N/N=C/c1cccs1 | -3 | -3 | 2 | 6 | 28 | 2 | nt | nt
Cc1ccc(/C=N/NC(=O)c2ccco2)s1 | -2 | -5 | 1 | -3 | -7 | -21 | nt | nt
NNC(=O)c1cccc(COc2ccccc2Br)c1 | 6 | 14 | -1 | 39* | 24 | -2 | 36* | 9.8*
Cc1[nH]n(-c2ccccc2)c(=O)c1N=Nc1ccc(C(=O)O)cc1 | -11 | 8 | 4 | 36* | 28 | 2 | 34* | -17
O=C(c1cn(-c2ccccc2)nc1-c1ccc(Br)cc1)N1CCOCC1 | 7 | -1 | 1 | 95* | 20 | -5 | 1 | -1
O=c1cc(CSc2nnc(Nc3ccccc3)s2)nc2sccn12 | -9 | -9 | 4 | -1 | -4 | -10 | nt | nt
CC(=O)Nc1ccc(OS(=O)(=O)c2ccc([N+](=O)[O-])cc2)cc1 | 2 | 4 | 2 | 55* | 16 | -8 | 76* | -5
Cc1ccc(Oc2ccc(NC(=O)C3=CC=CN4CCS(=O)(=O)N=C34)cc2)cc1 | 7 | -4 | -2 | nt | 0 | -10 | nt | nt
CCNC(=O)C1CCCN(C(=O)c2ccc(C(F)(F)F)cc2)CC1 (centres undefined) | nt | nt | 5 | nt | 14 | nt | nt | nt
COC(=O)c1ccccc1NC(=O)Nc1cccs1 | -5 | -7 | -1 | -2 | -42 | -8 | nt | nt
CCOc1ccc(-c2cc(C(=O)N/N=C(\C)c3cccnc3)c3ccccc3n2)cc1 | 6 | 6 | 2 | 28* | -414 | 4 | 3 | -23
COc1ccc(Nc2ncnc3c2c(C)c(C)n3CCCN(C)C)cc1 | 5 | 0 | -1 | 7 | -49 | -4 | nt | nt
O=C(Nc1ccc2nc3n(c(=O)c2c1)CCCCC3)c1cc([N+](=O)[O-])ccc1F | 1 | 1 | 1 | 34* | 12 | -4 | 15 | 4
CCN(CC)C(=O)C1=C(C)N(Cc2ccc(C(C)(C)C)cc2)C(=O)C(CC(=O)NCCCCc2ccccc2)C1 (centres undefined) | nt | nt | -1 | nt | -28 | nt | nt | nt
c1ccc(-c2nc3ccccc3o2)nc1 | 13 | -3 | 1 | -2 | -7 | -8 | nt | nt
CN(C)c1ccc(N=Cc2cccn2C)cc1 | -3 | 15 | 6 | 22* | 13 | -20 | 10 | -12
O=C(O)c1ccc(Cn2cc(/C=C\[N+](=O)[O-])c3ccccc32)o1 | 3 | -8 | -7 | 43* | 1 | -1 | 4 | -5
C#CCOCCOCCOCCNc1nc(N2CCN(C(=O)[C@H](Cc3cc4ccccc4[nH]3)n3cc([C@@H](N)CC(C)C)nn3)CC2)nc(N2CCN(C(=O)[C@H](Cc3cc4ccccc4[nH]3)n3cc([C@@H](N)CC(C)C)nn3)CC2)n1 | -14 | 6 | -9 | 20* | -1 | -22 | 18* | -10
O=C(CSc1nc(C2CC2)nc2ccccc12)N1CCc2ccccc21 | nt | nt | -3 | nt | 10 | nt | nt | nt
